Reference: ChEMBL document CHEMBL4152223 (Eur J Med Chem, 2018)
≈ marks a conversion by molar mass, not a printed value.

What was measured:
[1] = tested on: Mycobacterium tuberculosis; experiment: Antimycobacterial activity against INH/RIF/rifabutine/STM resistant Mycobacterium tuberculosis 9449/2006 after 14 days; format: functional; settings: 9449/2006, 336 h
Method in brief: (§1)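 MIC against four MDR-TB strains and one XDR-TB strain, each inoculated at 10^-3 dilution, using the same broth method as for drug-susceptible M. tuberculosis. Concentrations tested were 1000 down to 1 µM in twofold-type steps (1000, 500, 250, 125, 62.5, 32, 16, 8, 4, 2, 1 µM). MIC is the lowest concentration with complete growth inhibition.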

[2] = tested on: Mycobacterium tuberculosis; experiment: Antimycobacterial activity against INH/RIF/rifabutine/STM resistant Mycobacterium tuberculosis 9449/2006 after 21 days; format: functional; settings: 9449/2006, 504 h; method in brief: as §1
[3] = tested on: Mycobacterium tuberculosis; experiment: Antimycobacterial activity against INH/RIF/rifabutine/STM/EMB/clofazimine resistant Mycobacterium tuberculosis Praha 1 after 14 days; format: functional; settings: Praha 1, 336 h; method in brief: as §1
[4] = tested on: Mycobacterium tuberculosis; experiment: Antimycobacterial activity against INH/RIF/rifabutine/STM/EMB/clofazimine resistant Mycobacterium tuberculosis Praha 1 after 21 days; format: functional; settings: Praha 1, 504 h; method in brief: as §1
[5] = tested on: Mycobacterium tuberculosis; experiment: Antimycobacterial activity against INH/RIF/rifabutine/STM/EMB/OFX/clofazimine resistant Mycobacterium tuberculosis Praha 4 after 14 days; format: functional; settings: Praha 4, 336 h; method in brief: as §1
[6] = tested on: Mycobacterium tuberculosis; experiment: Antimycobacterial activity against INH/RIF/rifabutine/STM/EMB/OFX/clofazimine resistant Mycobacterium tuberculosis Praha 4 after 21 days; format: functional; settings: Praha 4, 504 h; method in brief: as §1
[7] = tested on: Mycobacterium tuberculosis; experiment: Antimycobacterial activity against INH/RIF/rifabutine/STM/EMB resistant Mycobacterium tuberculosis 234/2005 after 14 days; format: functional; settings: 234/2005, 336 h; method in brief: as §1
[8] = tested on: Mycobacterium tuberculosis; experiment: Antimycobacterial activity against INH/RIF/rifabutine/STM/EMB resistant Mycobacterium tuberculosis 234/2005 after 21 days; format: functional; settings: 234/2005, 504 h; method in brief: as §1
[9] = tested on: Mycobacterium tuberculosis; experiment: Antimycobacterial activity against INH/RIF/rifabutine/STM/EMB/OFX/gentamicin/amikacin resistant Mycobacterium tuberculosis Praha 131 after 14 days; format: functional; settings: Praha 131, 336 h; method in brief: as §1
[10] = tested on: Mycobacterium tuberculosis; experiment: Antimycobacterial activity against INH/RIF/rifabutine/STM/EMB/OFX/gentamicin/amikacin resistant Mycobacterium tuberculosis Praha 131 after 21 days; format: functional; settings: Praha 131, 504 h; method in brief: as §1
[11] = Selectivity index, ratio of IC50 for human HepG2 cells to MIC for INH/RIF/rifabutine/STM resistant Mycobacterium tuberculosis 9449/2006; format: toxicity; settings: read-out: Selectivity Index
Method in brief: (§2)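 SI is calculated as HepG2 IC50 divided by MIC. HepG2 cells (passage 2-4) were grown in EMEM with 10% FBS, L-glutamine and non-essential amino acids. Compounds in DMSO were tested in triplicate at eight concentrations, and viability was read by MTS tetrazolium reduction. 10% DMSO served as the 0% viability control.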

[12] = Selectivity index, ratio of IC50 for human HepG2 cells to MIC for INH/RIF/rifabutine/STM/EMB/clofazimine resistant Mycobacterium tuberculosis Praha 1; format: toxicity; settings: read-out: Selectivity Index; method in brief: as §2
[13] = Selectivity index, ratio of IC50 for human HepG2 cells to MIC for INH/RIF/rifabutine/STM/EMB/OFX/clofazimine resistant Mycobacterium tuberculosis Praha 4; format: toxicity; settings: read-out: Selectivity Index; method in brief: as §2
[14] = Selectivity index, ratio of IC50 for human HepG2 cells to MIC for INH/RIF/rifabutine/STM/EMB resistant Mycobacterium tuberculosis 234/2005; format: toxicity; settings: read-out: Selectivity Index; method in brief: as §2
[15] = Selectivity index, ratio of IC50 for human HepG2 cells to MIC for INH/RIF/rifabutine/STM/EMB/OFX/gentamicin/amikacin resistant Mycobacterium tuberculosis Praha 131; format: toxicity; settings: read-out: Selectivity Index; method in brief: as §2
[16] = Selectivity ratio of MIC for INH/RIF/rifabutine/STM resistant Mycobacterium tuberculosis 9449/2006 to MIC for Mycobacterium tuberculosis H37Rv; format: functional
[17] = Selectivity ratio of MIC for INH/RIF/rifabutine/STM/EMB/clofazimine resistant Mycobacterium tuberculosis Praha 1 to MIC for Mycobacterium tuberculosis H37Rv; format: functional
[18] = Selectivity ratio of MIC for INH/RIF/rifabutine/STM/EMB/OFX/clofazimine resistant Mycobacterium tuberculosis Praha 4 to MIC for Mycobacterium tuberculosis H37Rv; format: functional
[19] = Selectivity ratio of MIC for INH/RIF/rifabutine/STM/EMB resistant Mycobacterium tuberculosis 234/2005 to MIC for Mycobacterium tuberculosis H37Rv; format: functional
[20] = Selectivity ratio of MIC for INH/RIF/rifabutine/STM/EMB/OFX/gentamicin/amikacin resistant Mycobacterium tuberculosis Praha 131 to MIC for Mycobacterium tuberculosis H37Rv; format: functional

Row | SMILES | MIC [1] [µM] | MIC [2] [µM] | MIC [3] [µM] | MIC [4] [µM] | MIC [5] [µM] | MIC [6] [µM] | MIC [7] [µM] | MIC [8] [µM] | MIC [9] [µM] | MIC [10] [µM] | selectivity ratio [11] | selectivity ratio [12] | selectivity ratio [13] | selectivity ratio [14] | selectivity ratio [15] | Ratio [16] | Ratio [17] | Ratio [18] | Ratio [19] | Ratio [20]
1 | CCCNC(=O)NNC(=O)c1ccncc1 | 16 (≈ 3.56 µg/mL) | 16 (≈ 3.56 µg/mL) | 16 (≈ 3.56 µg/mL) | 16 (≈ 3.56 µg/mL) | 16 (≈ 3.56 µg/mL) | 16 (≈ 3.56 µg/mL) | 16 (≈ 3.56 µg/mL) | 16 (≈ 3.56 µg/mL) | 16 (≈ 3.56 µg/mL) | 16 (≈ 3.56 µg/mL) | > 312 | > 312 | > 312 | > 312 | > 312 | < 125 | < 125 | < 125 | < 125 | < 125
2 | CCNC(=O)NNC(=O)c1ccncc1 | 125 (≈ 26 µg/mL) | 125 (≈ 26 µg/mL) | 125 (≈ 26 µg/mL) | 125 (≈ 26 µg/mL) | 125 (≈ 26 µg/mL) | 125 (≈ 26 µg/mL) | 125 (≈ 26 µg/mL) | 125 (≈ 26 µg/mL) | 125 (≈ 26 µg/mL) | 125 (≈ 26 µg/mL) | > 32 | > 32 | > 32 | > 32 | > 32 |  |  |  |  | 
3 | CCCCCCCCCCCCNc1nnc(-c2ccncc2)o1 | 4 (≈ 1.32 µg/mL) | 4 (≈ 1.32 µg/mL) | 4 (≈ 1.32 µg/mL) | 8 (≈ 2.64 µg/mL) | 4 (≈ 1.32 µg/mL) | 8 (≈ 2.64 µg/mL) | 4 (≈ 1.32 µg/mL) | 8 (≈ 2.64 µg/mL) | 4 (≈ 1.32 µg/mL) | 8 (≈ 2.64 µg/mL) | > 6.25 | > 6.25 | > 6.25 | > 6.25 | > 12.5 |  |  |  |  | 
4 | CNC(=O)NNC(=O)c1ccncc1 | 62.5 (≈ 12.1 µg/mL) | 62.5 (≈ 12.1 µg/mL) | 62.5 (≈ 12.1 µg/mL) | 62.5 (≈ 12.1 µg/mL) | 62.5 (≈ 12.1 µg/mL) | 62.5 (≈ 12.1 µg/mL) | 62.5 (≈ 12.1 µg/mL) | 62.5 (≈ 12.1 µg/mL) | 32 (≈ 6.21 µg/mL) | 62.5 (≈ 12.1 µg/mL) | > 80 | > 80 | > 80 | > 80 | > 80 | < 125 | < 125 | < 125 | < 125 | < 125
